The text below walks through data of ChEMBL document CHEMBL2062403, “Disulfide prodrugs of albitiazolium (T3/SAR97276): synthesis and biological activities” (J Med Chem, 2012).

Data set [1] relates to Plasmodium falciparum. As to the kind of experiment: Antiplasmodial activity against Plasmodium falciparum assessed as inhibition of [3H]hypoxanthine incorporation after 48 hrs. The data set is classed as functional, organism-based. The method, boiled down:
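P. falciparum Nigerian strain blood stages, modified Desjardins microtiter test; drug contact one parasite cycle (48 h); growth read as [³H]hypoxanthine incorporation into nucleic acids; IC50 = concentration giving 50% growth inhibition.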

Data set [2] deals with Mus musculus. In words: Prodrug conversion in ip dosed Swiss mouse assessed as albitiazolium bromide formation administered QD for 4 days. The data set is classed as ADME, organism-based. As to conditions: in vivo, 96 h; call rule not given here.
In data set [3] the test system is Plasmodium vinckei petteri. As to the kind of experiment: Antimalarial activity against Plasmodium vinckei petteri 279BY infected in po dosed Swiss mouse assessed as reduction in parasitemia administered QD for 4 days measured on day 5. It is filed as functional. The method, boiled down: (§1)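 P. vinckei-infected mice, 4-day suppressive test, dosing once daily for 4 days by ip or oral route; vehicle DMSO for both routes except some compounds given in 0.9% NaCl (ip) or water (po); ED50 = dose inhibiting in vivo parasite growth by 50%.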

The test system of data set [4] is Plasmodium vinckei petteri. In words: Ratio of ED50 for Plasmodium vinckei petteri 279BY infected in […] dosed Swiss mouse. The data set is classed as functional.
Data set [5] relates to Plasmodium vinckei petteri. In words: Antimalarial activity against Plasmodium vinckei petteri 279BY infected in ip dosed Swiss mouse assessed as reduction in parasitemia administered QD for 4 days measured on day 5. It is filed as functional. The method, boiled down: as §1
Data set [6] deals with Mus musculus. In words: Prodrug conversion in po dosed Swiss mouse assessed as albitiazolium bromide formation administered QD for 4 days. The data set is classed as ADME, organism-based. Conditions: in vivo, 96 h.
Data set [7] in a line: Aqueous solubility of the compound. It is filed as physicochemical. Conditions: water.

Usually IC50 stands for the concentration needed to halve the response being measured. As usually defined, the ED50 is the dose at which the effect has come halfway, by size or by number of responders. For `CCSS/C(CCOP(=O)([O-])[O-])=C(/C)N(C=O)CCCCCCCCCCCCN(C=O)/C(C)=C(/CCOP(=O)([O-])[O-])SSCC.[Li+].[Li+].[Li+].[Li+]`, in data set [1], the 50% inhibitory concentration (IC50) stood at 5700 nM. For the same molecule, the Drug metabolism result in data set [2] is “Active”. Also, the ED50 turned out to be 60 mg/kg in data set [3] and 1.1 mg/kg in data set [5]. In addition, in data set [4], the “Ratio ED50” value is 1.8.
`C/C(=C(\CCOP1(=O)OCc2ccccc2O1)SSCc1ccccc1)N(C=O)CCCCCCCCCCCCN(C=O)/C(C)=C(/CCOP1(=O)OCc2ccccc2O1)SSCc1ccccc1` (centres undefined): the IC50 in data set [1] was determined as 865 nM. The 50% effective dose (ED50) in data set [3] is above 90 mg/kg; in data set [5], above 5 mg/kg.
As to `C/C1=C(\CCOC(=O)[C@@H](N)C(C)C)SS/C(CCOC(=O)[C@@H](N)C(C)C)=C(/C)N(C=O)CCCCCCCCCCCCN1C=O.Cl`, in data set [1], the IC50 is 590 nM. For the same molecule, the Drug metabolism result in data set [2] is given as “Active”. Besides, the ED50 in data set [3] is 37 mg/kg; in data set [5], 1 mg/kg. In data set [4], the “Ratio ED50” value is 4.1.
For `CCN(CC)CCCC(C)Nc1ccnc2cc(Cl)ccc12` (centres undefined) [CHLOROQUINE], the ED50 in data set [3] was 3.4 mg/kg; in data set [5], 1.1 mg/kg.
For the molecule `CCCSS/C(CCO)=C(/C)N(C=O)CCCCCCCCCCCCN(C=O)/C(C)=C(/CCO)SSCCC`, the IC50 in data set [1] was found to be 1.3 nM. Also, the Drug metabolism result in data set [2] is reported as “Active”. In addition, the ED50 in data set [3] was above 54 mg/kg; in data set [5], 0.5 mg/kg.
As for `CSS/C(CCOC(=O)[C@@H](N)C(C)C)=C(/C)N(C=O)CCCCCCCCCCCCN(C=O)/C(C)=C(/CCOC(=O)[C@@H](N)C(C)C)SSC.Cl`, the IC50 in data set [1] stood at 160 nM. The Drug metabolism result in data set [2] is reported as “Active”. The values for the ED50 in data set [3] and in data set [5] were 58 mg/kg and 1 mg/kg, respectively. The “Ratio ED50” value in data set [4] is 1.7.
In the case of `Cc1c(CCOP(=O)(O)O)sc[n+]1CCCCCCCCCCCC[n+]1csc(CCOP(=O)(O)O)c1C`, the IC50 in data set [1] was determined as 6.65 nM. Besides, the figures for the ED50 in data set [3] and in data set [5] were 34 mg/kg and 0.34 mg/kg, respectively. In data set [4], the “Ratio ED50” value was determined as 1.
Consider `C/C(=C(\CCOP(=O)([O-])[O-])SSCc1ccccc1)N(C=O)CCCCCCCCCCCCN(C=O)/C(C)=C(/CCOP(=O)([O-])[O-])SSCc1ccccc1.[Li+].[Li+].[Li+].[Li+]`, for which the IC50 in data set [1] worked out at 4400 nM. In data set [2], the Drug metabolism result is given as “Active”. The ED50 is above 90 mg/kg in data set [3] and 3 mg/kg in data set [5].
Take `CSS/C(CCO)=C(/C)N(C=O)CCCCCCCCCCCCN(C=O)/C(C)=C(/CCO)SSC`: the half-maximal inhibitory concentration (IC50) in data set [1] worked out at 6 nM. In addition, the Drug metabolism result in data set [2] and in data set [6] was “Active” each time. Further, the ED50 in data set [3] stood at 15 mg/kg; in data set [5], 0.4 mg/kg. The “Ratio ED50” value in data set [4] stood at 2.7.
For the molecule `C/C1=C(\CCO)SS/C(CCO)=C(/C)N(C=O)CCCCCCCCCCCCN1C=O`, in data set [1], the IC50 turned out to be 65 nM. Further, the Drug metabolism entry in data set [2] is reported as “Active”. The ED50 in data set [3] was 22 mg/kg; in data set [5] it was 0.9 mg/kg.
As usually defined, the solubility is the concentration that dissolves in the medium under given conditions. In the case of `C/C1=C(\CCOC(=O)[C@@H](N)CCCCN)SS/C(CCOC(=O)[C@@H](N)CCCCN)=C(/C)N(C=O)CCCCCCCCCCCCN1C=O.Cl.Cl`, the IC50 in data set [1] worked out at 130 nM. The solubility in data set [7] came to 27 mg/mL. Further, the Drug metabolism entry in data set [2] is “Active”. The ED50 worked out at 50 mg/kg in data set [3] and 0.9 mg/kg in data set [5]. The “Ratio ED50” value in data set [4] is 1.8.
Consider `CCSS/C(CCO)=C(/C)N(C=O)CCCCCCCCCCCCN(C=O)/C(C)=C(/CCO)SSCC`, for which the half-maximal inhibitory concentration (IC50) in data set [1] came to 5.4 nM. In addition, the Drug metabolism result in data set [2] is given as “Active”. Besides, the ED50 in data set [3] amounted to 44 mg/kg; in data set [5] it was 1.1 mg/kg. For the same molecule, the “Ratio ED50” value in data set [4] is 2.5.
Turning to `CCSS/C(CCOP1(=O)OCc2ccccc2O1)=C(/C)N(C=O)CCCCCCCCCCCCN(C=O)/C(C)=C(/CCOP1(=O)OCc2ccccc2O1)SSCC` (centres undefined), the IC50 in data set [1] is 520 nM. Moreover, the Drug metabolism result in data set [2] is given as “Active”. Moreover, the ED50 is above 90 mg/kg in data set [3] and 5 mg/kg in data set [5].
`CSS/C(CCOC(=O)[C@@H](N)CCCCN)=C(/C)N(C=O)CCCCCCCCCCCCN(C=O)/C(C)=C(/CCOC(=O)[C@@H](N)CCCCN)SSC.Cl.Cl`: the IC50 in data set [1] is 120 nM. Moreover, the concentration in solution in data set [7] (solubility) was 27 mg/mL. Further, the Drug metabolism entry in data set [2] is listed as “Active”. Moreover, the median effective dose (ED50) in data set [3] was 44 mg/kg; in data set [5], 1 mg/kg. Further, the “Ratio ED50” value in data set [4] is recorded as 2.3.
Regarding `CC(=O)OCC/C1=C(\C)N(C=O)CCCCCCCCCCCCN(C=O)/C(C)=C(/CCOC(C)=O)SS1`, the IC50 in data set [1] came to 24 nM. The Drug metabolism entry in data set [2] is given as “Active”. In addition, the ED50 worked out at 7.3 mg/kg in data set [3] and 1 mg/kg in data set [5]. Moreover, the “Ratio ED50” value in data set [4] is reported as 13.7.
As to `CCOP(=O)(OCC)OCC/C(SSCC)=C(\C)N(C=O)CCCCCCCCCCCCN(C=O)/C(C)=C(/CCOP(=O)(OCC)OCC)SSCC`, in data set [1], the IC50 was 61.7 nM. The figures for the ED50 in data set [3] and in data set [5] were above 90 mg/kg and above 1 mg/kg, respectively.
As for `C/C(=C(\CCO)SSCc1ccccc1)N(C=O)CCCCCCCCCCCCN(C=O)/C(C)=C(/CCO)SSCc1ccccc1`, the IC50 in data set [1] was 14.4 nM. For the same molecule, the Drug metabolism result in data set [2] was “Active”. Further, the ED50 stood at 80 mg/kg in data set [3] and 1.3 mg/kg in data set [5]. In data set [4], the “Ratio ED50” value was found to be 1.6.
On to `Cc1c(CCO)sc[n+]1CCCCCCCCCCCC[n+]1csc(CCO)c1C.[Br-].[Br-]` [ALBITIAZOLIUM BROMIDE], for which the values for the ED50 in data set [3] and in data set [5] were 13 mg/kg and 0.2 mg/kg, respectively. The “Ratio ED50” value in data set [4] is on record as 1.5.
